From PubChem BioAssay
Rows were chosen to be rich in hits. Some 9.2% of all compounds tested hit in one or more screens of this group.
bCat KO growth = primary screen for growth suppressors in beta-catenin knockout HCT116 cells (colon tumor, human). HCT116 beta-catenin knockout viability, CellTiter-Glo, 60 h; stronger effect = lower value. 140,000 compounds, 1.5% hits. viability, % at 10 µM;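 active = viability at or under a set limit, the compound median less 4 SD, cut at about 6% in these data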
Autophagy mod = autophagy modulators in MEF cells, primary screen, imaging, high-content, MEF GFP-LC3; MEF GFP-LC3 puncta imaging; test concentration mostly 10 µM; calls only at 10 µM (by protocol); 190,000 compounds, 0.98% hits; AID 463193, 2010;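 active = percentage of spot-positive cells more than 3 SD above its plate mean, without a fluorescence outlier flag or 80% toxicity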
Dynein transport = inhibitors of GR-EGFP nuclear translocation, primary screen, dynein cargo transport inhibitor project, imaging, high-content, 3617.4 mouse cells; test concentration mostly 20 µM; stimulated with dexamethasone, 1 µM; stronger effect = lower value; z-score, hits read low; 220,000 compounds, 0.47% hits; AID 1381, 2008;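 active = plate z-score of nuclear minus cytoplasmic receptor signal below a set negative limit, without overly bright fluorescence or cell loss, cut at about -3.5 in these data, passing the limit was not always enough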;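 also: z-score of nuclear minus cytoplasmic ring GR-EGFP intensity difference per well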
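Also added: dexamethasone, 1.0 µM final. Medium: tet-free, stripped-serum medium. Detection: fixed, Hoechst-stained cells imaged at 10x for EGFP. Read-out: nuclear-to-cytoplasmic GR-EGFP distribution per well. Times: induction 48 h, compound 1 h, agonist 30 min.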
L major viab = Leishmania major promastigote growth inhibition, primary screen; Leishmania major promastigotes, resazurin fluorescence viability; 200,000 compounds, 9% hits; inhibition, % at 10 µM; in the data active = inhibition above about 50%;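 also: promastigotes grown with compound for 44 hours at 28 °C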
PTEN del growth = growth suppression of PTEN-null HCT116, primary screen, cell-based, CellTiter-Glo | HCT116 PTEN-null viability, 60 h; stronger effect = lower value | viability, % at 10 µM | 140,000 compounds, 1.2% hits | AID 827, 2007;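 active = viability at or below a set limit, 4 SD under the median of all tested compounds, cut at about 3.7% in these data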;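 also: PTEN knockout HCT116 line with beta catenin targeted HCT116 as companion control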
Of the large screens only hits and unclear results are named; the others gave an inactive call.

COc1ccc(CCN2CC(C#N)=C3c4cc(OC)c(OC)cc4CCN3C2)cc1OC	L major viab 95
O=C(CSc1nnc(-c2ccncc2)n1Cc1ccccc1)NC1CCCc2ccccc21 (centres undefined)	L major viab 83
CCc1nnnn1-c1ccc([N+](=O)[O-])cc1C	none (no result: bCat KO growth, PTEN del growth)
O=C/C(=C\Nc1ccccn1)c1nc2ccccc2o1	L major viab 73
CCOC(=O)c1c(-c2ccc(C)o2)csc1NC(=O)COC(=O)c1cccs1	none
Cc1ccc(-n2c3c(cc(C(=O)NCc4ccco4)c2=O)C(=O)CC(C)(C)C3)cc1	L major viab 51.4
O=C(COc1ccc(S(=O)(=O)NC2CCCCC2)cc1Cl)NCc1ccc2c(c1)OCO2	L major viab 73
CCCCOc1cccc(C(=O)NC(=S)Nc2cccc(NC(=O)c3ccccc3Cl)c2)c1	none
O=C(Cn1ncc(Cl)c(Cl)c1=O)N1CCc2ccccc21	L major viab 87.0 (no result: bCat KO growth, PTEN del growth)
Cn1c(CCNC(=O)c2cccs2)nnc1SCC(=O)Nc1nc(-c2ccccc2)cs1	none
O=C(Oc1cccc(NC(=O)c2ccco2)c1)c1cccc(S(=O)(=O)N2CCCC2)c1	none
Cc1ccc(O)c(C(=O)c2cc(C(=O)NCCc3ccccc3)c(=O)n(CCc3ccccc3)c2)c1	L major viab 99
CCc1c(O)cc2n(c1=O)-c1ccc(Cl)cc1C2(C)C	L major viab 71.1
CCN1CCN(c2nc3sc4c(c3c(=O)n2-c2ccc(OC)cc2)CCCCC4)CC1	L major viab 97.8
CCN(CC)CCCN1C(=O)CSC1c1ccc2c(c1)OCO2 (centres undefined)	none (no result: Autophagy mod)
O=C(C1CC1)N1CCc2cc(S(=O)(=O)N3CCOCC3)ccc21	none
c1ccc2c(c1)ncn2CCCCOc1ccc2c(c1)CCC2	L major viab 55.5
COc1ccc2c(c1)CCC1=C2NC(=S)NC1c1ccc(N(C)C)cc1 (centres undefined)	L major viab 90.1 (no result: bCat KO growth, PTEN del growth)
O=C(CCS(=O)(=O)c1cccs1)Nc1ccc(C(=O)NC2CCCC2)cc1	none (no result: bCat KO growth, PTEN del growth)
Cc1cccc(NC(=S)NC(C)CCc2ccccc2)c1 (centres undefined)	L major viab 78
Cc1cccc(OCC(=O)NCc2cc(C)nc3ccccc23)c1	none (no result: bCat KO growth, PTEN del growth)
Cc1cc(C)c2c(N)c(C(=O)c3ccccc3Cl)sc2n1	none (no result: bCat KO growth, Autophagy mod, L major viab, PTEN del growth)
Nc1c(C(=O)NCc2ccccc2)c2nc3ccccc3nc2n1CCCN1CCOCC1	Autophagy mod active
Cc1cc(Cl)ccc1OC(C)C(=O)NCCCn1ccnc1 (centres undefined)	none (no result: bCat KO growth, PTEN del growth)
COc1ccc(N(C(=O)c2ccco2)C(C(=O)NC2CCCC2)c2ccc(N(C)C)cc2)cc1 (centres undefined)	L major viab 54
Cc1cc(/C=N/NC(N)=S)c(C)n1-c1ccc(Cl)cc1	L major viab 89.0
CCOC(=O)N1CCC2(CC1)C(C#N)=C(N)Oc1c2c(C)nn1-c1cccc(Cl)c1	none
Cc1cc(C)cc(N2C(=O)C3C4C=CC(C4)C3C2=O)c1 (centres undefined)	none
Cc1ccc(-c2nn3c(C)nnc3s2)cc1NC(=O)c1ccc(-c2ccc(Cl)cc2Cl)o1	bCat KO growth 2.3, PTEN del growth 3.2
Cc1ccc(-c2nnn(C/C(N)=N/O)n2)cc1	none (no result: bCat KO growth, PTEN del growth)
Oc1c(N=NC(=S)Nc2ccccc2F)c2ccccc2n1Cc1ccccc1F	L major viab 96 (no result: bCat KO growth, PTEN del growth)
Cc1ccc(OCC(=O)Nc2ccc(C)c(S(=O)(=O)N3CCCCC3)c2)c([N+](=O)[O-])n1	none
COc1ccc(NC(=O)CSc2ccc3c4c(cccc24)C(=O)c2ccccc2-3)cc1	Autophagy mod active, PTEN del growth 3.4
CC(C)(C)n1nnnc1C(c1ccc(C(F)(F)F)cc1)N(Cc1ccccc1)Cc1ccco1 (centres undefined)	none
Cc1c(/C=N/NC(=O)COc2ccccc2[N+](=O)[O-])c2ccccc2n1C	L major viab 56.0
O=C(O)c1ccc(S(=O)(=O)Nc2ccc(O)c(Sc3nc4ccccc4s3)c2)cc1	none (no result: bCat KO growth, PTEN del growth)
CC(C)NC(=O)CN(c1cccc([N+](=O)[O-])c1)S(=O)(=O)c1ccccc1	none (no result: bCat KO growth, PTEN del growth)
N#CC1=CN(Cc2ccccc2)C=C(/C=N/Nc2ccccc2)C1	L major viab 97.5 (no result: bCat KO growth, PTEN del growth)
COC(=O)C1=C(O)CSC1=Nc1ccc(C)cc1	L major viab 58
COc1ccccc1CNC(=O)COC(=O)/C=C/c1cccs1	L major viab 51
Clc1ccc(CN(Cc2ccccc2)C(c2cccs2)c2nnnn2C2CCCC2)cc1 (centres undefined)	L major viab 87
Cc1ccc(-n2cc(CNCCCn3cccn3)c(-c3cccc(C)c3)n2)cc1	none (no result: bCat KO growth, Autophagy mod, L major viab, PTEN del growth)
Cc1cc(=O)oc2cc(OCC(=O)OC(C)C(=O)NC3CCCC3)ccc12 (centres undefined)	none (no result: bCat KO growth, PTEN del growth)
O=C/C(=C\Nc1ccc(Br)cc1)c1nc2ccccc2o1	none (no result: bCat KO growth, PTEN del growth)
Cc1ccc(-n2nc(C)cc2Nc2ncc(Cl)cc2Cl)cc1	none
COc1ccc(-c2csc(/C(C#N)=C\c3ccc(OC)c([N+](=O)[O-])c3)n2)cc1	L major viab 90.9
Cc1cc2ccccn2c1C(=O)c1cc([N+](=O)[O-])cc([N+](=O)[O-])c1	L major viab 100 (no result: bCat KO growth, PTEN del growth)
Cc1ccc2nc(NC(=O)CSc3nc4ccccc4o3)sc2c1	none
O=S(=O)(c1ccc(-c2csc(-c3cccnc3)n2)cc1)N1CCOCC1	L major viab 68 (no result: bCat KO growth, PTEN del growth)
S=C(NCCCN1CCOCC1)Nc1ccc(Cl)cc1Cl	L major viab 99
Cc1nn(C)cc1C(C(=O)NC1CCCCC1)N(C(=O)Cc1cccs1)c1ccc(Cl)cc1 (centres undefined)	L major viab 85
Cc1sc2nc(C(C)Sc3n[nH]c(N)n3)[nH]c(=O)c2c1C (centres undefined)	none (no result: bCat KO growth, PTEN del growth)
Cc1ccc(S(=O)(=O)/N=C2/C=C(Sc3ncn[nH]3)C(=O)c3ccccc32)cc1	Dynein transport -3.7, L major viab 100
Cc1cccc(NC(=O)/C(C#N)=C\c2cccnc2)c1	none
Cc1cc(C)c2oc(-c3ccc(C)c(NC(=S)NC(=O)/C=C/c4ccco4)c3)nc2c1	L major viab 71.3
CCn1cc(C(=O)NCc2ccncc2)c(=O)c2cc(F)c(N3CCN(C(=O)c4ccco4)CC3)cc21	none (no result: bCat KO growth, Autophagy mod, L major viab, PTEN del growth)
CCN(CC)S(=O)(=O)c1ccc(C(=O)OCCN2C(=O)c3cccc4c(N5CCOCC5)ccc(c34)C2=O)cc1	none
O=C(/C=C/c1ccccc1Cl)Nc1ccc(-c2nnc3n2CCCCC3)cc1	none
CCOc1ccc(N2C(=O)CC(Sc3ncccn3)C2=O)cc1 (centres undefined)	none
Cc1cc(Cl)cc(C)c1OCCCCn1ccnc1	L major viab 100.2
CCN(CC)c1nc2ccccc2nc1C(C#N)C(=O)NCCCOC (centres undefined)	none
O=C1c2cccc3c([N+](=O)[O-])ccc(c23)C(=O)N1c1nccs1	bCat KO growth 1.5, L major viab 64, PTEN del growth 1.5
CCn1c(/C=C2\C(=O)N(C)c3ccccc32)nc2ccccc2c1=O	none
O=C(CN1C(=O)S/C(=C\C=C\c2ccccc2)C1=O)Nc1ccccc1C(=O)O	none (no result: bCat KO growth, Autophagy mod, L major viab, PTEN del growth)
Cc1ccc(C(=O)C[n+]2ccc(Cc3ccccc3)cc2)cc1	L major viab 86 (no result: bCat KO growth, PTEN del growth)
c1csc(-c2noc(CN3CCOCC3)n2)c1	none (no result: bCat KO growth, Autophagy mod, L major viab, PTEN del growth)
COc1cc(CNCCc2c[nH]c3ccccc23)ccc1OCc1ccccc1F	bCat KO growth 1.4, L major viab 98, PTEN del growth 1.6
Cc1cc(N)ccc1N1CCCC1	L major viab 58
Cc1ccc(S(=O)(=O)NCCC2(C(C)C)CCOC(C)(C)C2)cc1 (centres undefined)	L major viab 95.2
